Measured values as given in ChEMBL document CHEMBL4270643, “Structure-based drug design: Synthesis and biological evaluation of quinazolin-4-amine derivatives as selective Aurora A kinase inhibitors” (Eur J Med Chem, 2018).
pIC50: −log10 of the molar value.

How the values were obtained:
[1] = test system: SK-BR-3; assay: Antiproliferative activity against human SKBR3 cells after 48 hrs by CCK8 assay; type: functional, cell-based; conditions: for pIC50: Homo sapiens, SK-BR-3, 48 h, read-out: IC50; for IC50: sk-br-3
[2] = test system: HeLa; assay: Antiproliferative activity against human HeLa cells after 48 hrs by CCK8 assay; type: functional, cell-based; conditions: for pIC50: Homo sapiens, HeLa, 48 h, read-out: IC50
[3] = test system: DU-145; assay: Antiproliferative activity against human DU145 cells after 48 hrs by CCK8 assay; type: functional, cell-based; conditions: DU-145, 48 h
[4] = organism: Homo sapiens; assay: Selectivity ratio of IC50 for Aurora B (unknown origin) to IC50 for Aurora A (unknown origin)
[5] = target: T1, Aurora kinase A (Homo sapiens, UniProt O14965); assay: Inhibition of Aurora A (unknown origin) using FAM-labelled peptide as substrate pretreated for 10 mins followed by substrate addition and measured after 60 mins by fluorescence assay
T1 sequence (O14965 whole entry): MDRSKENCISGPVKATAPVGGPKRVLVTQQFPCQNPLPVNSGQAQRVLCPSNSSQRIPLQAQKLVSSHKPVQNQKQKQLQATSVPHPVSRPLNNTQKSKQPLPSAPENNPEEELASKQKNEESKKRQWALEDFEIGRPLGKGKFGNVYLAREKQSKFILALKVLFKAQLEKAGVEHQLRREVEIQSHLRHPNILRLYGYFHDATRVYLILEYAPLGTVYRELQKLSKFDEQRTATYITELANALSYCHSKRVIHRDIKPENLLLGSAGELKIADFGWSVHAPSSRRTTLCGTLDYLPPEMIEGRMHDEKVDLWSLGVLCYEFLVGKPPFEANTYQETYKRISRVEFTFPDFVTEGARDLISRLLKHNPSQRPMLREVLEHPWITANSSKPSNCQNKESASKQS
Procedure, shortened: (§1)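 Kinase IC50 values are the mean of at least two independent experiments; selectivity is the Aurora A/B ratio of these IC50s.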

[6] = test system: MDA-MB-231; assay: Antiproliferative activity against human MDA-MB-231 cells after 48 hrs by CCK8 assay; type: functional, cell-based; conditions: MDA-MB-231, 48 h
[7] = test system: MOLT-4; assay: Antiproliferative activity against human MOLT4 cells after 48 hrs by CCK8 assay; type: functional, cell-based; conditions: for IC50: molt-4; for pIC50: Homo sapiens, MOLT-4, 48 h, read-out: IC50
[8] = target: Aurora kinase B (Homo sapiens, UniProt Q96GD4); assay: Inhibition of Aurora B (unknown origin) using FAM-labelled peptide as substrate pretreated for 10 mins followed by substrate addition and measured after 60 mins by fluorescence assay; procedure, shortened: as §1
[9] = test system: MCF7; assay: Antiproliferative activity against human MCF7 cells after 48 hrs by CCK8 assay; type: functional, cell-based; conditions: for pIC50: Homo sapiens, MCF7, 48 h, read-out: IC50; for IC50: mcf7
[10] = test system: K562; assay: Antiproliferative activity against human K562 cells after 48 hrs by CCK8 assay; type: functional, cell-based; conditions: for pIC50: Homo sapiens, K562, 48 h, read-out: IC50; for IC50: k562

Sequence of Aurora kinase B (Q96GD4 whole entry): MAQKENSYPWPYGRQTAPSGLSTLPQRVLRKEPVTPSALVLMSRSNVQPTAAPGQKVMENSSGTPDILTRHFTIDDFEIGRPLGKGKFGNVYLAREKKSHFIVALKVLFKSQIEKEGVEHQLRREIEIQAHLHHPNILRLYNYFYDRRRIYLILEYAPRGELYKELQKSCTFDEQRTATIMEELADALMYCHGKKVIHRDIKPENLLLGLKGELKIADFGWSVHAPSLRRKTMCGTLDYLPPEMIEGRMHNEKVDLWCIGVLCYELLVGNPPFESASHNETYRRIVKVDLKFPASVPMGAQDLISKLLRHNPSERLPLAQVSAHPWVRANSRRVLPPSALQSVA

Cc1cc(Nc2nc(-c3ccccc3)nc3cc(F)ccc23)n[nH]1
pIC50 [1]: 4.97
pIC50 [2]: 5.01
pIC50 [3]: < 4.52
Ratio IC50 [4]: 88
pIC50 [5]: 7.14
pIC50 [6]: 4.95
IC50 [7]: Not Active
pIC50 [8]: 5.20
pIC50 [9]: < 4.52
pIC50 [10]: < 4.52

COc1ccc2c(Nc3cc(C)[nH]n3)nc(-c3ccccc3)nc2c1
pIC50 [1]: 5.69
pIC50 [2]: 5.88
pIC50 [3]: 5.33
Ratio IC50 [4]: 22
pIC50 [5]: 7.47
pIC50 [6]: 5.88
pIC50 [7]: 5.92
pIC50 [8]: 6.11
pIC50 [9]: 5.44
pIC50 [10]: 5.67

Cc1cc(Nc2nc(Cc3ccccc3)nc3ccccc23)n[nH]1
pIC50 [1]: 5.04
pIC50 [2]: 5.82
pIC50 [3]: 5.35
Ratio IC50 [4]: 18
pIC50 [5]: 7.16
pIC50 [6]: 5.51
pIC50 [7]: 5.24
pIC50 [8]: 5.90
pIC50 [9]: 4.88
pIC50 [10]: 5.64

Cc1cc(Nc2nc(-c3ccccc3)nc3cc(N4CCC(C(=O)O)CC4)ccc23)n[nH]1
pIC50 [1]: 4.79
pIC50 [2]: 5.73
pIC50 [3]: 4.67
Ratio IC50 [4]: 20
pIC50 [5]: 8.22
pIC50 [6]: 4.98
pIC50 [7]: 5.66
pIC50 [8]: 6.90
pIC50 [9]: 5.22
pIC50 [10]: 5.26

Cc1cc(Nc2nc(-c3ccccc3)nc3ccccc23)[nH]n1
pIC50 [5]: 7.55
pIC50 [8]: 6.07

Cc1cc(Nc2nc(C(C)C)nc3ccccc23)n[nH]1
pIC50 [1]: 4.92
pIC50 [2]: 5.55
pIC50 [3]: 5.13
Ratio IC50 [4]: 11
pIC50 [5]: 6.99
pIC50 [6]: 5.32
pIC50 [8]: 5.94
pIC50 [9]: 4.97
pIC50 [10]: 5.41

COc1ccc(C(=O)c2nc(Nc3cc(C)[nH]n3)c3ccc(Cl)cc3n2)cc1
IC50 [1]: Not Active
pIC50 [2]: < 4.52
pIC50 [3]: 4.90
Ratio IC50 [4]: > 134
pIC50 [5]: 6.13
pIC50 [6]: 4.91
pIC50 [8]: < 4.00
IC50 [9]: Not Active
IC50 [10]: Not Active

Cc1cc(Nc2nc(-c3ccccc3)nc3ccccc23)n[nH]1
pIC50 [1]: 5.60
pIC50 [2]: 6.05
pIC50 [3]: 5.10
Ratio IC50 [4]: 30
pIC50 [6]: 5.54
pIC50 [7]: 5.29
pIC50 [9]: 5.21
pIC50 [10]: 5.52

Cc1cc(Nc2nc(-c3ccc4ccccc4c3)nc3ccccc23)n[nH]1
pIC50 [1]: 5.15
pIC50 [2]: 5.43
pIC50 [3]: 4.98
Ratio IC50 [4]: 40
pIC50 [5]: 6.89
pIC50 [6]: 4.96
pIC50 [7]: 4.98
pIC50 [8]: 5.29
pIC50 [9]: < 4.52
pIC50 [10]: 4.82

Cc1cc(Nc2nc(-c3ccccc3)nc3cc(N4CCN(C)CC4)ccc23)n[nH]1
pIC50 [1]: 5.60
pIC50 [2]: 6.75
pIC50 [3]: 6.39
Ratio IC50 [4]: 30
pIC50 [5]: 8.00
pIC50 [6]: 6.85
pIC50 [7]: 6.83
pIC50 [8]: 6.57
pIC50 [9]: 6.18
pIC50 [10]: 6.72

COc1cccc2c(Nc3cc(C)[nH]n3)nc(Cc3ccccc3)nc12
pIC50 [1]: 5.57
pIC50 [2]: 5.84
pIC50 [3]: < 5.00
Ratio IC50 [4]: 22
pIC50 [5]: 7.39
pIC50 [6]: 5.58
pIC50 [7]: 5.32
pIC50 [8]: 6.05
pIC50 [9]: 5.20
pIC50 [10]: 5.84

COc1cccc2c(Nc3cc(C)[nH]n3)nc(-c3ccccc3)nc12
pIC50 [1]: 5.73
pIC50 [2]: 6.09
pIC50 [3]: 5.20
Ratio IC50 [4]: 21
pIC50 [5]: 7.60
pIC50 [6]: 5.72
pIC50 [7]: 5.54
pIC50 [8]: 6.26
pIC50 [9]: 5.38
pIC50 [10]: 5.64

COc1cccc(OC)c1C(=O)c1nc(Nc2cc(C)[nH]n2)c2ccc(N3CCC(C(=O)OC(C)(C)C)CC3)cc2n1
pIC50 [1]: 5.56
pIC50 [2]: 6.28
pIC50 [3]: 5.44
Ratio IC50 [4]: > 276
pIC50 [5]: 6.66
pIC50 [6]: 5.86
pIC50 [8]: < 4.22
pIC50 [9]: 5.82
pIC50 [10]: 6.43

Cc1cc(Nc2nc(-c3ccccc3)nc3cc([N+](=O)[O-])ccc23)n[nH]1
pIC50 [1]: 5.05
pIC50 [2]: 5.00
pIC50 [3]: 5.13
Ratio IC50 [4]: > 308
pIC50 [5]: 6.49
pIC50 [6]: 5.01
pIC50 [8]: < 4.00
pIC50 [9]: < 4.52
pIC50 [10]: 4.92

Cc1cc(Nc2nc(-c3ccccc3)nc3c([N+](=O)[O-])cccc23)n[nH]1
pIC50 [1]: 5.34
pIC50 [2]: 5.61
pIC50 [3]: 5.18
Ratio IC50 [4]: 26
pIC50 [5]: 6.76
pIC50 [6]: 5.46
pIC50 [7]: 5.19
pIC50 [8]: 5.34
pIC50 [9]: 5.34
pIC50 [10]: 5.19

Cc1cc(Nc2nc(-c3ccccc3)nc3cc(Cl)ccc23)n[nH]1
IC50 [1]: Not Active
pIC50 [2]: < 4.52
pIC50 [3]: < 4.52
pIC50 [5]: 6.88
pIC50 [6]: < 4.52
IC50 [7]: Not Active
pIC50 [9]: < 4.52
IC50 [10]: Not Active

Cc1ccc(C(=O)c2nc(Nc3cc(C)[nH]n3)c3ccc(Cl)cc3n2)cc1
IC50 [1]: Not Active
IC50 ([2]; hela): Not Active
pIC50 [3]: 4.80
Ratio IC50 [4]: > 77
pIC50 [5]: 5.89
pIC50 [6]: < 4.52
pIC50 [8]: < 4.00
IC50 [9]: Not Active
IC50 [10]: Not Active

CN1CCN(c2ccc3c(Nc4cc[nH]n4)nc(-c4ccccc4)nc3c2)CC1
pIC50 [1]: 5.21
pIC50 [2]: 5.11
pIC50 [3]: 5.28
Ratio IC50 [4]: 2.4
pIC50 [5]: 5.23
pIC50 [6]: 5.40
pIC50 [8]: 4.84
pIC50 [9]: 5.10
pIC50 [10]: 5.17

Cc1cc(Nc2nc(C(=O)c3ccccc3)nc3ccccc23)n[nH]1
pIC50 [1]: 4.83
pIC50 [2]: 5.28
pIC50 [3]: < 4.52
Ratio IC50 [4]: 61
pIC50 [5]: 6.73
pIC50 [6]: 4.77
pIC50 [7]: 5.05
pIC50 [8]: 4.94
pIC50 [9]: < 4.52
pIC50 [10]: < 4.52
